Experimental data pooled from the literature.
Lines come from different studies, so protocols differ.
MDH2: Malate dehydrogenase, mitochondrial (MDH2, Sus scrofa, UniProt P00346)
Gpr84: G-protein coupled receptor 84 (Gpr84, Mus musculus, UniProt Q8CIM5)

CC(O)CN1CCC(CC[S+]([O-])C(c2ccc(F)cc2)c2ccc(F)cc2)CC1 (stereo not drawn) gave a Ki of > 100 µM (Transporter (Slc6a2, Rattus norvegicus, UniProt Q63380); ligand displacement, radioligand).
For O=S(=O)(Nc1ccc(-c2nc3cc(NS(=O)(=O)c4ccccc4)ccc3o2)cc1)c1ccccc1, the IC50 was > 62.5 µM (MDH2; enzyme activity, inhibitor).
[O-][n+]1cccc(CCOc2ccc(Cl)c3ccccc23)c1 has an EC50 of 0.011 µM (Gpr84; cAMP, agonist).
CC(C)C[C@H](NC(=O)[C@H](CCCNC(=N)N)NC(=O)[C@H](C)N)C(=O)N[C@@H](Cc1ccc(O)cc1)C(=O)N[C@@H](Cc1ccc(O)cc1)C(=O)N[C@@H](Cc1ccccc1)C(=O)N[C@@H](Cc1c[nH]c2ccccc12)C(=O)N[C@@H](CC(=O)O)C(=O)N[C@H](C(=O)O)[C@@H](C)O gave a Ki of ~7.8 µM (DNA dC->dU-editing enzyme APOBEC-3G (APOBEC3G, Homo sapiens, UniProt Q9HC16); enzyme activity, inhibitor).
With CC(C)(C)n1nc(-c2cnc3cc(OC4CC4)ccc3c2)c(C(N)=O)c1N the IC50 was > 10 µM (Calcium/calmodulin-dependent protein kinase kinase 2 (CAMKK2, Homo sapiens, UniProt Q96RR4); cell-free assay).
For CC(=O)N[C@@H](CCCNC(=N)N)C(=O)NCC(=O)NCC(=O)N1CCC[C@H]1B(O)O, the Ki was 0.322 µM (Dipeptidyl peptidase 4 (DPP4, Homo sapiens, UniProt P27487); enzyme activity, inhibitor, fluorescence).
With COc1ccc(S(=O)(=O)Nc2ccc3oc(-c4ccc(NS(=O)(=O)c5cc(Br)ccc5OC)cc4)nc3c2)cc1 the IC50 was > 62.5 µM (MDH2; enzyme activity, inhibitor).
With CNC(=O)c1cc2c(Oc3ccc(NC(=O)C4(C(=O)Nc5ccc(F)cc5)CC4)cc3)ccnc2cc1OC the IC50 was 0.054 µM (Ephrin type-A receptor 2 (EPHA2, Homo sapiens, UniProt P29317); enzyme activity, inhibitor, radiometric).
CO[C@@H]1O[C@@H](C)[C@@H](O)[C@@H](O)[C@@H]1O has a Kd of 76.4 µM (fleA (Aspergillus fumigatus, UniProt Q4WW81); binding, ITC).
The IC50 of O=S(=O)(Nc1ccc(-c2nc3cc(NS(=O)(=O)c4cccc5ccccc45)ccc3o2)cc1)c1cccc2ccccc12 is reported as > 62.5 µM (MDH2; enzyme activity, inhibitor).
Cc1cnc(-c2ccc(-c3ccc(NC(=O)Nc4c(F)cc(F)cc4F)cc3F)c3c2C(=O)NC3)[nH]1 gave a Kd of 0.0009 µM (NT-3 growth factor receptor (NTRK3, Homo sapiens, UniProt Q16288); binding, competition with immobilised ligand).
For CCCN1CCN(c2ccc(-c3cncc(Cl)c3N3CCC4(CCNC4=O)CC3)cc2)CC1, the Kd was 20 µM (Serine/threonine-protein kinase D2 (PRKD2, Homo sapiens, UniProt Q9BZL6); cell-free assay; lysate).
CCCCCCCCCCCCCCCC(=O)OC[C@H](COP(=O)(O)OC1[C@H](O)[C@H](O)C(OP(=O)(O)O)[C@H](O)[C@H]1O)OC(=O)CCCCCCCCCCCCCCC (stereo partly drawn) has a Kd of 25.7 µM (Proto-oncogene tyrosine-protein kinase Src (SRC, Homo sapiens, UniProt P12931); binding, fluorescence).
With Cc1cc2nc3c(=O)[nH]c(=O)nc-3n(C[C@H](O)[C@H](O)[C@H](O)COP(=O)(O)OP(=O)(O)OC[C@H]3O[C@@H](n4cnc5c(N)ncnc54)[C@H](O)[C@@H]3O)c2cc1C the Kd was 0.022 µM (Ataxin-2 (Homo sapiens, UniProt Q99700); binding; lysate).
CCCCCCCCNc1cc(=O)[nH]c(=O)[nH]1 has an EC50 of 0.066 µM (Gpr84; cAMP, agonist).
